Converted amounts (≈) assume the structure as drawn.
How the values were obtained:
[1] = target: pancreatic elastase (Sus scrofa, UniProt P00772+P08419); test: Solubility against porcine pancreatic elastase; format: ADME, protein assay; details: pig
Outline: (§1)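 Single-point screen run under the HSE assay conditions (0.1 M HEPES, 0.5 M NaCl, 14.8% Me2SO, pH 7.5, 37 °C). One inhibitor concentration near its solubility limit: 25, 10, 1000 or 200 μM depending on compound. One substrate concentration at 0.29 Km; porcine elastase Km 2600 μM. Each run at least twice; p-nitrophenol read at 400 nm.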

[2] = system: alpha-chymotrypsin; test: (§2) Solubility against bovine alpha-chymotrypsin; format: ADME, Bos taurus; details: cattle; outline: as §1
[3] = target: T1, Neutrophil elastase (Homo sapiens, UniProt P08246); test: (§3) Evaluated for inhibition of the human sputum elastase (HSE)
T1 sequence (P08246 whole entry): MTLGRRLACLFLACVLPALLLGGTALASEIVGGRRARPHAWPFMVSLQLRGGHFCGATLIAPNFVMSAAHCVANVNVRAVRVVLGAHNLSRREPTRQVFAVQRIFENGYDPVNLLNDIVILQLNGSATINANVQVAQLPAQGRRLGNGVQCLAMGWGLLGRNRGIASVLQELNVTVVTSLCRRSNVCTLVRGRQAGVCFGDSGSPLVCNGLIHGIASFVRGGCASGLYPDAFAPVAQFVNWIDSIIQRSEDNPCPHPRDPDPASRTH
Outline: (§4)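 HSE from sputum prepared in 50 mM NaOAc/0.45 M NaCl pH 5.5. Assay in 0.1 M HEPES, 0.5 M NaCl, 14.8% Me2SO, pH 7.5, 37 °C. Inhibitor at two or more concentrations (4–250 μM depending on compound). […] Ki from Hanes–Woolf plots with Dixon-type replots.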

[4] = target: T2, trypsin (Serine protease 1) (Bos taurus, UniProt P00760); test: Solubility against bovine trypsin; format: ADME; details: cattle; outline: as §1
T2 sequence (P00760 whole entry): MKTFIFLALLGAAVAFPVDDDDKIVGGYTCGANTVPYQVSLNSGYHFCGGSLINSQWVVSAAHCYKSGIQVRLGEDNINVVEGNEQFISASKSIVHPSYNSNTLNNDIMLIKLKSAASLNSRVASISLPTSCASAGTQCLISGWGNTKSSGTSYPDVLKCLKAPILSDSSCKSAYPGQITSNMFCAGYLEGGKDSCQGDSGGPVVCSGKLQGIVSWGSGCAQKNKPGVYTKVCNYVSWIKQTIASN

[5] = Evaluated for uncompetitive inhibition of the human sputum elastase (HSE); outline: as §4
[6] = Evaluated for Non-competitive inhibition of the human sputum elastase (HSE); outline: as §4
[7] = as §3; format: functional; outline: as §4
[8] = system: alpha-chymotrypsin; test: as §2; format: ADME, organism-based, Bos taurus; details: cattle; outline: as §1
[9] = Evaluated for inhibition of the human sputum elastase (HSE) at 1000 micro M; No activity

Row | SMILES | inhibitor concentration tested (near solubility limit) [1] [µM] | inhibitor concentration tested (near solubility limit) [2] [µM] | Ki [3] [µM] | solubility [4] [µM] | Ki [5] [µM] | Ki [6] [µM] | Ki [7] [µM] | solubility [8] [µM] | Ki [9]
1 | CCCCCCCC(=O)c1c(O)cc(CCCCCCC)oc1=O | 25 | 25 | 15 | 25 (≈ 8.41 µg/mL) |  |  |  |  | 
2 | CCCCCCCCCc1cc(OC)cc(=O)o1 | 200 | 200 |  | 200 (≈ 50.5 µg/mL) | 130 |  |  |  | 
3 | CCCCCCCc1cc(O)cc(=O)o1 | 200 | 200 | 1100 | 200 (≈ 42.1 µg/mL) |  |  |  |  | 
4 | CCCCCCCC(=O)c1c(O)cc(C)oc1=O | 200 | 200 |  | 200 (≈ 50.5 µg/mL) |  | 400 |  |  | 
5 | CCCCCCCCCCCc1cc(O)cc(=O)o1 | 200 | 200 |  | 200 (≈ 53.3 µg/mL) |  |  | 83 |  | 
6 | CCCCCC(=O)c1c(O)cc(C)oc1=O | 200 | 200 |  | 200 (≈ 44.9 µg/mL) |  | 2000 |  |  | 
7 | CCCCCCCCCc1cc(O)cc(=O)o1 | 200 | 200 | 400 | 200 (≈ 47.7 µg/mL) |  |  |  |  | 
8 | CCOC(=O)C(=O)/C=C1\C=C(OC)C=C(O)O1 | 200 | 200 | 120 | 200 (≈ 48 µg/mL) |  |  |  |  | 
9 | CCCCCc1cc(O)cc(=O)o1 | 200 | 200 | 1700 | 200 (≈ 36.4 µg/mL) |  |  |  |  | 
10 | CCCCCCCCCCCC(=O)c1c(O)cc(CCCCCCCCCCC)oc1=O | 10 |  |  | 10 (≈ 4.49 µg/mL) |  |  |  | 10 (≈ 4.49 µg/mL) | 
11 | CCCCCCCCC(=O)c1c(O)cc(CCCCCCCC)oc1=O | 25 | 25 | 4.6 | 25 (≈ 9.11 µg/mL) |  |  |  |  | 
12 | CCCCCCCCCC(=O)c1c(O)cc(C)oc1=O | 200 | 200 |  | 200 (≈ 56.1 µg/mL) |  | 250 |  |  | 
13 | CCCCCCCCCCCC(=O)c1c(O)cc(C)oc1=O | 200 | 200 |  | 200 (≈ 61.7 µg/mL) |  | 54 |  |  | 
14 | CCCCCC(=O)c1c(O)cc(CCCCC)oc1=O | 25 | 25 |  | 25 (≈ 7.01 µg/mL) |  | 67 |  |  | 
15 | CCCCCCCc1cc(OC)cc(=O)o1 | 200 | 200 |  | 200 (≈ 44.9 µg/mL) | 140 |  |  |  | 
16 | CCCCCCCCCC(=O)c1c(O)cc(CCCCCCCCC)oc1=O | 25 | 25 | 7.9 | 25 (≈ 9.81 µg/mL) |  |  |  |  | 
17 | CCCCCOC(=O)C(=O)/C=C1\C=C(OC)C=C(O)O1 | 200 | 200 | 410 | 200 (≈ 56.5 µg/mL) |  |  |  |  | 
18 | CCCCOC(=O)C(=O)/C=C1\C=C(OC)C=C(O)O1 | 200 | 200 | 350 | 200 (≈ 53.7 µg/mL) |  |  |  |  | 
19 | COC1=C/C(=C\C(=O)C(=O)O)OC(O)=C1 | 1000 | 1000 |  | 1000 (≈ 212 µg/mL) |  |  |  |  | No inhibitory activity

— ChEMBL document CHEMBL1123928, “Inhibition of human sputum elastase by substituted 2-pyrones” (J Med Chem, 1987)
